The source of these data is ChEMBL document CHEMBL1123409, “Analogues of platelet activating factor. 4. Some modifications of the phosphocholine moiety” (J Med Chem, 1986).

Test [1] is filed under the species Oryctolagus cuniculus. Briefly: The maximum aggregation response observed at 1e-6 M concentration of the compound. The format is functional.
The subject of a further test is Rattus norvegicus. Briefly: Intravenous dose required to decrease mean arterial blood pressure (MABP) 50 mm Hg. The class given is functional. In outline:
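Spontaneously hypertensive rats, dosed intravenously. The dose that lowers mean arterial blood pressure by 50 mm Hg is read from the dose-response curve.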

A short description of test [2]: The ratio of (MABP / Platelet EC 50) x 10^-8.
For test [3], the species on record is Oryctolagus cuniculus. Nature of the test: The maximum aggregation response observed at 1.7e-4 M concentration of the compound. The format is functional.
Test [4] is filed under the species Oryctolagus cuniculus. Briefly: Effective concentration required to produce 50% of maximum aggregation of platelets. The class given is functional, organism-based. Put shortly:
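Aggregation tested in rabbit platelet-rich plasma. In each experiment, a dose-response curve was built from six to eight doses spanning 10^-9 to 10^-4 M, with three to four replicates per dose level. EC50 is the molar concentration giving 50% of that analogue's own maximum aggregation response.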

Test [5] is filed under the species Oryctolagus cuniculus. Briefly: The maximum aggregation response observed at 1.7e-4M concentration of the compound. The format is functional.
The species entered for test [6] is Oryctolagus cuniculus. Briefly: The maximum aggregation response observed at 6.8e-6 M concentration of the compound. The format is functional.
For test [7], the species on record is Oryctolagus cuniculus. Briefly: The maximum aggregation response observed at 1.8e-4 M concentration of the compound. The format is functional.
Test [8] is filed under the species Oryctolagus cuniculus. Nature of the test: The maximum aggregation response observed at 1e-5 M concentration of the compound. The class given is functional.
The species named for test [9] is Oryctolagus cuniculus. Nature of the test: The maximum aggregation response observed at 5e-5 M concentration of the compound. The class given is functional.
Test [10] is described as follows: The ratio of (MABP / Platelet EC 50) x 100. The format is functional.
Test [11] is filed under the species Oryctolagus cuniculus. Nature of the test: The maximum aggregation response observed at 1.48e-5 M concentration of the compound. The class given is functional.
Test [12] is filed under the species Oryctolagus cuniculus. Briefly: The maximum aggregation response observed at 1.6e-4 M concentration of the compound. The class given is functional.

In turn, `CCCCCCCCCCCCCCCCOCC(COP(=O)([O-])OCC(C)[N+](C)(C)C)OC(C)=O` (stereo not given) came in with a Max aggregation response in the test filed under Oryctolagus cuniculus [1] of 66. The molecule also gave a Dose in the test on Rattus norvegicus of 0.15 µg/kg. For the same molecule, the Ratio in test [2] was 0.47.

The molecule `CCCCCCCCCCCCCCCCOCC(COP(=O)([O-])OCCC[N+](C)(C)C)OC(C)=O` (stereo not given) gave a Max aggregation response in the test listed under Oryctolagus cuniculus [1] of 65. Further, the Dose in the test on Rattus norvegicus came to 1.43 µg/kg. For the same molecule, the Ratio in test [2] is reported as 0.57.

For orientation: EC50 means the concentration at which the effect is half-maximal. A high value points to weaker potency. The molecule `CCCCCCCCCCCCCCCCOCC(COP(=O)([O-])OCCCCCC[N+](C)(C)C)OC(C)=O` (stereo not given) showed a Max aggregation response in the test listed under Oryctolagus cuniculus [3] of 35. In the test on Rattus norvegicus, this molecule registered a Dose of 164.9 µg/kg. The molecule further returned an EC50 in the test filed under Oryctolagus cuniculus [4] of 27 µM. For the same molecule, in test [2], the Ratio turned out to be 0.06.

`CCCCCCCCCCCCCCCCOCC(COP(=O)([O-])OCCCCCCCC[N+](C)(C)C)OC(C)=O` (stereo not given): the Max aggregation response in the test listed under Oryctolagus cuniculus [5] is 41. In the test on Rattus norvegicus, this molecule gave a Dose of more than 4000 µg/kg. The EC50 in the test filed under Oryctolagus cuniculus [4] amounted to 37 µM.

As for `CCCCCCCCCCCCCCCCOCC(COP(=O)([O-])OCC[N+](C)(C)C)OC(C)=O` (stereo not given) [PLATELET ACTIVATING FACTOR], the Max aggregation response in the test filed under Oryctolagus cuniculus [6] was determined as 71. The molecule also displayed a Dose with Rattus norvegicus of 1.25 µg/kg. The Ratio in [2] worked out at 0.47.

The molecule `CCCCCCCCCCCCCCCCOCC(COP(=O)([O-])OCCCC[N+](C)(C)C)OC(C)=O` (stereo not given) registered a Max aggregation response in the test filed under Oryctolagus cuniculus [7] of 68. Further, the Dose with Rattus norvegicus is 4.84 µg/kg. Moreover, in test [2], the Ratio is 0.65.

As for `CCCCCCCCCCCCCCCCCCOCC(COP(=O)([O-])OCCCC[N+](C)(C)C)OC(C)=O` (stereo not given), the Max aggregation response in the test listed under Oryctolagus cuniculus [8] was 71. This molecule returned a Dose with Rattus norvegicus of 15.85 µg/kg. In addition, the Ratio in test [2] stood at 0.36.

In turn, `CCCCCCCCCCCCCCCCOCC(COP(=O)([O-])Oc1cccc(C[N+](C)(C)C)c1)OC(C)=O` (stereo not given) had a Max aggregation response in the test filed under Oryctolagus cuniculus [9] of 64. For the same molecule, the Dose in the test on Rattus norvegicus was 1.36 µg/kg. Moreover, the Ratio in test [2] is reported as 0.23.

As to `CCCCCCCCCCCCCCCCOCC(COP(=O)([O-])OCC(c1ccccc1)[N+](C)(C)C)OC(C)=O` (stereo not given), the Max aggregation response in the test listed under Oryctolagus cuniculus [9] stood at 69. In the test with Rattus norvegicus, this molecule came in with a Dose of 3.93 µg/kg. Also, in [10], the Ratio was determined as 0.06.

The molecule `CCCCCCCCCCCCCCCCCCOCC(COP(=O)([O-])CC[N+](C)(C)C)OC(C)=O` (stereo not given) yielded a Max aggregation response in the test listed under Oryctolagus cuniculus [8] of 82. This molecule came in with a Dose with Rattus norvegicus of 76.54 µg/kg. In test [2], the Ratio amounted to 3.83.

`CCCCCCCCCCCCCCCCCCOCC(COP(=O)([O-])OCC[N+](C)(C)C)OC(C)=O` (stereo not given) showed a Max aggregation response in the test filed under Oryctolagus cuniculus [11] of 75. In the test with Rattus norvegicus, this molecule returned a Dose of 3.17 µg/kg. Moreover, in [2], the Ratio is on record as 1.34.

Molecule `CCCCCCCCCCCCCCCCOCC(COP(=O)([O-])OC(C)C[N+](C)(C)C)OC(C)=O` (stereo not given) returned a Max aggregation response in the test filed under Oryctolagus cuniculus [8] of 74. In the test with Rattus norvegicus, this molecule came in with a Dose of 1.16 µg/kg. Further, the Ratio in [2] was determined as 0.28.

For `CCCCCCCCCCCCCCCCOCC(COP(=O)([O-])OCCCCCCCCCC[N+](C)(C)C)OC(C)=O` (stereo not given), in the test filed under Oryctolagus cuniculus [12], the Max aggregation response was found to be 18. The molecule also had a Dose in the test on Rattus norvegicus of more than 4000 µg/kg. This molecule registered an EC50 in the test filed under Oryctolagus cuniculus [4] of 59 µM.
